Bioassay records deposited in PubChem by Johns Hopkins Ion Channel Center.
TRPC6 act: activates the mouse TRPC6 cation channel; Q61143; HEK293-TRPC6 membrane potential dye fluorescence; stronger effect = higher value; B-score at 10 µM; actives 0.13% (n = 310,000); AID 2550;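 active = B-score of the integrated fluorescence ratio above library mean plus 3 SD, and starting fluorescence ratio within library mean plus 5 SD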;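 note: higher score means more depolarization so channel activation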
TRPC4 block: inhibitors of mouse TRPC4 channel | Q9QUQ5 | HEK293 TRPC4beta/mu-opioid, DAMGO-evoked Fluo4 calcium flux; stronger effect = lower value | B-score at 10 µM | actives 0.39% (n = 300,000);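 active = B-score over 3 SD under the library average, no early fluorescence shift, positive overall ratio signal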
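Assay system: HEK293 cells with stable TRPC4beta plus mu-opioid receptor expression. Dosing: single dose. Measured by: Fluo4 Ca2+ flux fluorescence. Also added: DAMGO in two steps, submaximal then maximal. Read-out: B score from integrated Fluo4 fluorescence ratio.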
TRPC4 PAM: allosterically enhances the mouse TRPC4 cation channel; B-score at 10 µM; HEK293 TRPC4beta/mu-opioid, DAMGO EC20, Fluo-4 Ca2+ flux; stronger effect = higher value; actives 0.42% (n = 310,000);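 active = B-score of calcium response area above 5 SD of library B-scores, with initial fluorescence ratio within 5 SD of library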;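 note: B-score of integrated fluorescence ratio over time as area under calcium response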
TRPC6 inhibitor: mouse TRPC6 channel inhibition; Q61143; HEK293-TRPC6, membrane potential dye, ACh-evoked depolarization; stronger effect = lower value; B-score at 10 µM; actives 1.1% (n = 310,000); AID 2553;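 active = B-score under library mean minus 3 SD, initial fluorescence not abnormally high, positive integrated signal ratio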;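 note: B-score derived from integrated fluorescence ratio over the kinetic read; more negative B-score means stronger inhibition of depolarization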
Kir21 inh: inhibitors of mouse Kir2.1 inward-rectifier potassium channel; actives 0.85% (n = 310,000); B-score at 10 µM; AID 1672; P35561; HEK293-Kir2.1, FluxOR thallium flux fluorescence; stronger effect = lower value;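 active = fluorescence ratio B-score at or below minus 3 SD of library scores, with starting-brightness B-score within 2 SD, cut at about -4.2 in these data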;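 note: channel flux triggered by added potassium and thallium sulfate stimulus; B-score of peak minus minimum fluorescence over baseline after thallium stimulus; more negative B-score means stronger Kir2.1 block with less thallium influx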
TRPC4 act: TRPC4 (mouse) channel activation | Q9QUQ5 | HEK293 TRPC4beta/mu-opioid, Fluo4 calcium fluorescence; stronger effect = higher value | actives 0.49% (n = 310,000) | B-score at 10 µM;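 active = B-score above 5 SD of library B-scores, and initial fluorescence ratio not above library mean plus 5 SD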;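 note: positive B-score marks a calcium rise read as TRPC4 activation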
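Material: HEK293 stable line with TRPC4beta plus mu-opioid receptor; technique: Fluo4 calcium-sensitive dye fluorescence, kinetic, 1 Hz baseline; timing: Fluo4 dye loading 45 min at room temperature, 110 s recording; controls: assay buffer as low control, maximal DAMGO as high control; read-out: integrated baseline-normalised fluorescence ratio, converted to per-well B score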
Starred values were filed as active, the others as inactive; i = inactive. This is a sample that favours compounds with a hit; in the whole collection about 2.9% have one here.

SMILES	TRPC6 act	TRPC4 block	TRPC4 PAM	TRPC6 inhibitor	Kir21 inh	TRPC4 act
CCOCCCNC(=S)N1C2CCC1CC(NC(=O)NC1CCCCC1)C2 (configuration not stated)	i	i	i	i	-2.13	i
COc1cc(=O)n2c(-c3ccccc3)csc2n1	i	-7*	i	i	0.03	i
CCc1ccc(-c2nc(CN3CCC(C(=O)NCc4ccccc4OC)CC3)c(C)o2)cc1	i	i	i	i	-1.58	i
CC(C)(CSc1ccccn1)NS(=O)(=O)c1ccc(Cl)cc1	i	i	10*	i	-5.09*	i
COc1ccc(CNC(=O)C(C)NCc2ccc(S(N)(=O)=O)cc2)cc1 (configuration not stated)	i	-8*	i	i	0.01	i
COc1ccc(NS(=O)(=O)c2ccc(Cl)s2)cn1	i	i	i	i	-1.81	i
O=C(N/N=C/c1ccccc1)c1ccc(OCc2ccccc2)cc1	i	i	i	i	1.43	i
CC(C)(C)C(=O)N1CCN(c2ccc([N+](=O)[O-])cc2-n2cccc2)CC1	i	i	16*	i	0.1	i
O=S(=O)(c1ccccc1)c1nc(-c2ccccc2)oc1N1CCOCC1	i	i	i	i	1.18	i
Cc1c(N2C(=O)/C(=C\C3CC=CCC3)SC2=S)c(=O)n(-c2ccccc2)n1C (configuration not stated)	i	i	17*	i	-1.5	i
Nc1ccc(C23CC4CC(CC(CO)(C4)C2)C3)cc1	i	i	i	i	-0.02	i
CC(C)(C)c1nc(SCC(=O)NCc2ccco2)c2ccccc2n1	i	i	i	i	-8.04*	i
CCCCCOc1ccc(Br)cc1/C(C)=N/NC1=NCCN1	i	i	i	-5.88*	-13.8*	i
CC(CCc1ccccc1)NC(=O)CN(C)Cc1ccc(F)cc1 (configuration not stated)	i	i	i	i	-4.48*	i
C=CCNC(=O)/C(=C/c1ccccc1OCC)NC(=O)c1ccccc1	i	i	i	i	0.28	i
CN(CCCCCCN(C)Cc1ccccc1O)Cc1ccccc1O	i	i	i	i	-5.15*	i
NS(=O)(=O)c1ccc(CCNC(=O)CC(c2ccccc2)c2ccccc2)cc1	i	i	i	i	-0.74	i
CCN(CC)CCOc1ccc(/C(=C(/Cl)c2ccccc2)c2ccccc2)cc1	i	i	i	i	0.61	i
CN1CCN(C2=Cc3ccccc3Sc3cc(F)c(F)cc32)CC1	i	i	i	i	-4.41*	i
N#C/C(=C\c1cccc(O)c1)C(=O)N1CCCCC1	i	i	i	i	1.69	i
CCOc1cc(Br)ccc1S(=O)(=O)N1CC(C)OC(C)C1 (configuration not stated)	i	i	i	i	-3.32	43*
COc1ccc(NC(=O)Nc2c(C)n(C)n(-c3ccccc3)c2=O)cc1	i	i	i	i	0.59	i
Nc1nc(Nc2cccc(C(F)(F)F)c2)nc(C(F)(F)F)n1	i	i	i	-6.09*	2.05	i
CCCc1ccc(OCc2ccc(C(=O)N3CCCC3)o2)cc1	i	i	26*	i	-0.06	i
Cc1ccccc1CS(=O)(=O)c1cnc2ccccc2n1	i	i	i	i	-1.54	i
SMILES	TRPC6 act	TRPC4 block	TRPC4 PAM	TRPC6 inhibitor	Kir21 inh	TRPC4 act
CCOC(=O)C[C@H]1c2ccccc2S(=O)(=O)N1Cc1cccc(C(F)(F)F)c1	i	i	i	i	-4.49*	i
O=C(Nc1ccc(F)cc1)Nc1cc(S(=O)(=O)N2CCOCC2)ccc1N1CCCC1	i	i	39*	i	0.42	i
C/C(CC(=O)NC(C)(C)C)=N\NC(=O)COc1ccc(C)cc1Br	i	i	11*	i	-0.04	i
CC(=O)n1c(-c2ccccc2)c(CO)c2ccccc21	i	i	i	i	-0.5	i
CCCCNc1c(-c2ccc(SC(C)CC)c(OC)c2)nc2ccc(C)cn12 (configuration not stated)	i	-6*	i	i	1.81	i
COc1ccc(C)cc1C1=Nc2ccccc2C1(C)C	i	i	i	i	-4.97*	i
Cc1oc(-c2ccccc2Cl)nc1CSCC(=O)NC1CCCC1	i	i	i	i	-4.74*	i
Cc1ccc(S(=O)(=O)N2CCN(C(=O)c3cccs3)CC2)c(C)c1	i	i	11*	i	0.39	i
COC(=O)/C(C#N)=C/c1c[nH]c2ccccc12	i	i	i	i	-0.04	i
Cc1ccc(O)c(O)c1	i	i	i	i	-0.22	i
O=[N+]([O-])c1nn(-c2ccc3c(c2)OCCO3)n(O)c1=NCc1ccc(F)cc1	i	i	i	i	1.18	i
CC(C)CC(OC(=O)c1ccco1)C(=O)NCC1CCCO1 (configuration not stated)	i	i	i	i	-0.13	i
O=C(CN1CCCCC1)N1c2ccccc2Oc2ccccc21	i	-5*	i	i	-0.75	i
COc1cccc(NC(=O)C2CC2(c2cccc(OC)c2)c2cccc(OC)c2)c1 (configuration not stated)	i	i	i	i	0.45	i
CCN1CCCC1CNCc1ccc(Cl)cc1Cl (configuration not stated)	i	i	29*	i	0.42	i
CC1CCC(C(C)C)C(OC(=O)CSc2nccc(=O)[nH]2)C1 (configuration not stated)	i	i	i	i	-1.27	i
CN(C)C(CNC(=O)C1CCN(S(=O)(=O)c2cccc(C(F)(F)F)c2)CC1)c1ccccc1 (configuration not stated)	i	-8*	i	i	-0.83	48*
CCOc1ccccc1CN1CCC(n2nccc2NC(=O)CCCc2ccccc2)CC1	i	i	i	i	-1.59	i
O=C1NC(=S)N(C(=O)c2ccc(F)cc2)/C1=C/c1ccccc1	i	i	i	i	-0.74	i
Cc1cc(C)c2nc(NCc3ccccc3O)sc2c1	i	i	i	i	0.34	i
CCOc1ccc(OCc2ccc(C(=O)N3CCCC3)o2)cc1	i	i	i	i	0.29	i
O=C(C1CCCN(Cc2ccccc2)C1)N1CCc2ccccc2C1 (configuration not stated)	i	i	i	i	-1.14	160*
Cc1ccc(COc2ccc(/C=N/O)cc2)cc1	i	i	i	i	-1.46	i
